Entries after “also recorded” stand apart in the source; their conditions may differ. Non-standard residues stand in square brackets, D forms with d.
How the values were obtained:
[1] = system: AD/pABC3 or AD/CaCDR1 cells; assay: Rhodamine 6G uptake in de-energised cells; assay type: cell-based, Saccharomyces cerevisiae; conditions: concentrations <20 μM
Method in brief: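 Host S. cerevisiae and Cdr1p-expressing cells were harvested at log phase, washed, and suspended in 50 mM HEPES-NaOH pH 7.0. They were de-energised with 5 mM 2-deoxyglucose (30 °C, 30 min), then given 15 μM R6G ± test peptide at OD600 1.0. Samples taken at time intervals were boiled 10 min in SDS/mercaptoethanol/Tris pH 6.8 lysis buffer. Released R6G was quantified fluorimetrically against a standard curve in lysis buffer.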

AD/pABC3 (Control) [2] = assay: Agarose diffusion FLC chemosensitization assay; assay type: cell-based, Saccharomyces cerevisiae; conditions: presence or absence of FLC at 1/4 MIC
Pma1p ATPase = target: T1, Pma1p ATPase (Saccharomyces cerevisiae, UniProt P05030); assay: Pma1p ATPase assay; assay type: biochemical; conditions: read-out: IC50 Pma1p ATPase; pH 7.0, 10 μM oligomycin
T1 sequence (P05030 1-918): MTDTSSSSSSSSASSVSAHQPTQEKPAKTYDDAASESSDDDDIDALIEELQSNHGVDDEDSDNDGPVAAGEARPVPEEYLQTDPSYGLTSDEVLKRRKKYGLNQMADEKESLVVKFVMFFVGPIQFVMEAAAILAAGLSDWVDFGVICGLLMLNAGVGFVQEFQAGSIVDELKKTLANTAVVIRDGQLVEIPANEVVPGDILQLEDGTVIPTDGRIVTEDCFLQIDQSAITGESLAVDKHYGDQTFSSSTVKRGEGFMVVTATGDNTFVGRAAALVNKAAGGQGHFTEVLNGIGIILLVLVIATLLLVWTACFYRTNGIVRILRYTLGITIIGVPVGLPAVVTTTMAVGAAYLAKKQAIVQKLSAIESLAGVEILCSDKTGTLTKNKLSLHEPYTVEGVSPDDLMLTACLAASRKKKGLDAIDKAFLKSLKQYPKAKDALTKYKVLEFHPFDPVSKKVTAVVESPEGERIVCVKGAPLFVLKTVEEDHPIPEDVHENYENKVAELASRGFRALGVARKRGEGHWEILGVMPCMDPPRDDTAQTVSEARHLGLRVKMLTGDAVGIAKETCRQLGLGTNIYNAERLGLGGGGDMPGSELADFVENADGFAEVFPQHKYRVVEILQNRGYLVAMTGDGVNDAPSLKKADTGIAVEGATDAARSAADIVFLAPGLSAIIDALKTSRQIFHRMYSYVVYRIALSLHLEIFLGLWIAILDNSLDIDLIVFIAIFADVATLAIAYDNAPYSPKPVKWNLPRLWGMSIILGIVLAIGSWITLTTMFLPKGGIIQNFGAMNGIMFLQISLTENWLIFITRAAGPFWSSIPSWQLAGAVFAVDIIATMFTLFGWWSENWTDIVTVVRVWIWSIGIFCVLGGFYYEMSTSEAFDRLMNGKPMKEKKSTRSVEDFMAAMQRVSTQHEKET

[3] = system: AD/CDR1 (Wild type CaCdr1p); assay: MIC, liquid microdilution; assay type: cell-based, Saccharomyces cerevisiae; conditions: AD/CDR1, Wild type; RC21 and rhodamines; CSM pH 7.0, 30°C, 48 h
EL6 (CaCdr1p Q1445R) = assay: MIC, liquid microdilution; assay type: cell-based, Saccharomyces cerevisiae; conditions: EL6, Q1445R; RC21 and rhodamines; CSM pH 7.0, 30°C, 48 h
human red blood cells = assay: Hemolysis; assay type: cell-based; conditions: ≤100 μM
[4] = system: S. cerevisiae AD/CaCDR1 variants; assay: Spontaneous variants resistant to FLC chemosensitization; assay type: cell-based, Saccharomyces cerevisiae
C. albicans MML610 = conditions: 0.62 μM; FLC-susceptible parental strain MML610; ref Holmes et al., 2008; cited from earlier work
[5] = system: C. albicans strain MML33 (deleted of both copies of CDR1); assay: Agarose diffusion / checkerboard FLC chemosensitization; assay type: cell-based, Candida albicans; conditions: 7.5 nmole RC21
Method in brief: (§1)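 Agarose diffusion on C. albicans clinical isolates. Base CSM-ura with FLC at the indicated concentration was solidified with 0.6% agarose. Cells were layered over it in CSM-ura overlay (0.4% agarose plus FLC). Crude, non-HPLC-purified test peptide (7.5 nmole) was dried on a paper disk at 37 °C for 1-2 h and placed on the overlay. Plates were incubated at 30 °C for 48 h, and inhibition-zone diameters were compared with and without FLC.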

C. albicans strain CIA4 = assay: as above; assay type: cell-based, Candida albicans; conditions: FLC-susceptible strain CIA4; 7.5 nmole RC21
Method in brief: as §1

EL4-1 (CaCdr1p Q1226K) = assay: MIC, liquid microdilution; assay type: cell-based, Saccharomyces cerevisiae; conditions: EL4-1, Q1226K; RC21 and rhodamines; CSM pH 7.0, 30°C, 48 h
AD/pABC3 (Control) [6] = assay: MIC, liquid microdilution; assay type: cell-based, Saccharomyces cerevisiae; conditions: AD/pABC3, Control; RC21 and rhodamines; CSM pH 7.0, 30°C, 48 h
EL4-2 (CaCdr1p Q1226R) = assay: MIC, liquid microdilution; assay type: cell-based, Saccharomyces cerevisiae; conditions: EL4-2, Q1226R; RC21 and rhodamines; CSM pH 7.0, 30°C, 48 h
Cdr1p ATPase = Cdr1p ATPase (Candida albicans, UniProt P43071); assay: CaCdr1p ATPase inhibition assay; assay type: biochemical
[7] = target: CaCdr1p-mediated rhodamine 6G efflux in AD/CaCDR1 cells (Candida albicans, UniProt P43071); conditions: 1.25 μM; S. cerevisiae strain overexpressing CaCdr1p; ref Holmes et al., 2008; cited from earlier work
EL1/TM2 (CaCdr1p G547R) = assay: MIC, liquid microdilution; assay type: cell-based, Saccharomyces cerevisiae; conditions: EL1/TM2, G547R; RC21 and rhodamines; CSM pH 7.0, 30°C, 48 h
C. albicans MML611 = conditions: 0.62 μM; FLC-resistant MML611; ref Holmes et al., 2008; cited from earlier work
CaCdr2p = conditions: 1.25 μM; strain overexpressing CaCdr2p; ref Holmes et al., 2008; cited from earlier work
EL3 (CaCdr1p Q714K) = assay: MIC, liquid microdilution; assay type: cell-based, Saccharomyces cerevisiae; conditions: EL3, Q714K; RC21 and rhodamines; CSM pH 7.0, 30°C, 48 h
[8] = system: AD/CDR1 (Wild type CaCdr1p; AD/CaCDR1B); assay: Agarose diffusion FLC chemosensitization assay; assay type: cell-based, Saccharomyces cerevisiae; conditions: crude RC21 6 nmole/disk; FLC at 1/4 MIC
TM5 (CaCdr1p V674F) = assay: MIC, liquid microdilution; assay type: cell-based, Saccharomyces cerevisiae; conditions: TM5, V674F; RC21 and rhodamines; CSM pH 7.0, 30°C, 48 h

Chain of Cdr1p ATPase (P43071 whole entry): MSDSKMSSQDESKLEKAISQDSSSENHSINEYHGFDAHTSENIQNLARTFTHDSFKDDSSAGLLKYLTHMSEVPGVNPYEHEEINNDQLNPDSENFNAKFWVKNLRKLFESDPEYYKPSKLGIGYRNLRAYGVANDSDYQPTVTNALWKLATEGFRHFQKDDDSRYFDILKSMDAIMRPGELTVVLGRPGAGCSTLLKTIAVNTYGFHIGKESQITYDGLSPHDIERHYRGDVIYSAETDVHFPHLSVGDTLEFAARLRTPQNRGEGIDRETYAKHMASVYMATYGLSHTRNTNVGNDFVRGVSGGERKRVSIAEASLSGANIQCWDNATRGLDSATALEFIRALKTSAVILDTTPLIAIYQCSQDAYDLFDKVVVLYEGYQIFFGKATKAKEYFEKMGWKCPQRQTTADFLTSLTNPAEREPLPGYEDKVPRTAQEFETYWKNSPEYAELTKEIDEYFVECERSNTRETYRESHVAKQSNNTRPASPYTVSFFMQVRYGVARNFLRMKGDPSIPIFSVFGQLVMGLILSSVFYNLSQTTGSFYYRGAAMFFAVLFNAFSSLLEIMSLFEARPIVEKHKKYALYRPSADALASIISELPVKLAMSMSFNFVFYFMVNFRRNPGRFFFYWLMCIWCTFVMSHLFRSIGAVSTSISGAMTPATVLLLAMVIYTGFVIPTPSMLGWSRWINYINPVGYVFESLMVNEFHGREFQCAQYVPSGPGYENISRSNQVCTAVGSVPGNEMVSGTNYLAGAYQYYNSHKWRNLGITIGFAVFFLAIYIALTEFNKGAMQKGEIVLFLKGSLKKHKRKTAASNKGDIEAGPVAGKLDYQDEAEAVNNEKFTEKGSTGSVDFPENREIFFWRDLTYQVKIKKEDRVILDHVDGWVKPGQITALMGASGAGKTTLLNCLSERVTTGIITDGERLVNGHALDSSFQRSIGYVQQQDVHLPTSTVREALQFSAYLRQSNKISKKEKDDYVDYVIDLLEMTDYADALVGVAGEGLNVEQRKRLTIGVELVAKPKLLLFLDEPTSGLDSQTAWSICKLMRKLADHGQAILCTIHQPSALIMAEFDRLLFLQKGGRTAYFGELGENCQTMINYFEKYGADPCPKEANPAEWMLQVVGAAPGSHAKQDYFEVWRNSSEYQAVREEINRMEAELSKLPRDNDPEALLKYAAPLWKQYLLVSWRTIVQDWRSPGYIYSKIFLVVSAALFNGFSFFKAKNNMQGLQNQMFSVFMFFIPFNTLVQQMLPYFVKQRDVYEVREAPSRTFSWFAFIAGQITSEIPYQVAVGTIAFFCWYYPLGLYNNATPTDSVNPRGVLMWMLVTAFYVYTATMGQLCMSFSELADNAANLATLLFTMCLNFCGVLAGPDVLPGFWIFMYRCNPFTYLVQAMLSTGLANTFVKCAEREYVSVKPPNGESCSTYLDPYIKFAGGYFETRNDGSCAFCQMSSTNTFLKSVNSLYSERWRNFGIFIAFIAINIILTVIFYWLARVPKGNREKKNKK
Chain of CaCdr1p-mediated rhodamine 6G efflux in AD/CaCDR1 cells (P43071 whole entry): as above

## D-NH2-FFKWQRRR-CONH2 + Mtr (H-[dF][dF][dK][dW][dQ][dR][dR][dR]-NH2; also: + Mtr, position not given here) [RC21]
[1]
  effect on the rate of uptake of R6G: no significant effect
AD/pABC3 (Control) [2]
  effect on growth of strain AD/pABC3: no effect
Pma1p ATPase
  IC50: 5 µM
[3]
  MIC: 20 µM
EL6 (CaCdr1p Q1445R)
  MIC: 20 µM
Human red blood cells
  lysis of red blood cells: did not lyse; also recorded: did not hemolyse
[4]; variant C1, Q1226K, External loop 4
  Resistance to FLC chemosensitization: High
[4]; variant C2, G547R, TMD1, TMS2
  Resistance to FLC chemosensitization: High
[4]; variant E1, V674F, TMD1, TMS5
  Resistance to FLC chemosensitization: Moderate
[4]; variant E2, V674F, TMD1, TMS5
  Resistance to FLC chemosensitization: Moderate
[4]; variant F1, Q1226K, External loop 4
  Resistance to FLC chemosensitization: High
[4]; variant F2, Q1226K, External loop 4
  Resistance to FLC chemosensitization: High
[4]; variant F3, Q714K, External loop 3
  Resistance to FLC chemosensitization: High
[4]; variant HE2, Q1226R, External loop 4
  Resistance to FLC chemosensitization: High
C. albicans MML610
  inhibition of glucose-dependent R6G efflux: detectably inhibited
[5]
  effect on FLC susceptibility: minor effect
C. albicans strain CIA4
  effect on FLC susceptibility: conferred increased FLC susceptibility
EL4-1 (CaCdr1p Q1226K)
  MIC: 20 µM
AD/pABC3 (Control) [6]
  MIC: >20 µM
EL4-2 (CaCdr1p Q1226R)
  MIC: 20 µM
Cdr1p ATPase; IC50 = 20 → 1.3 μM
  increase in potency against CaCdr1p ATPase activity during deconvolution: 16 fold
Cdr1p ATPase; preincubation of membranes with ATP
  mode of inhibition of CaCdr1p ATPase: not a competitive inhibitor
[7]
  inhibition of glucose-dependent R6G efflux: 90%
EL1/TM2 (CaCdr1p G547R)
  MIC: 20 µM
C. albicans MML611
  inhibition of glucose-dependent R6G efflux: 90%
CaCdr2p
  effect on glucose-dependent R6G efflux: no effect
EL3 (CaCdr1p Q714K)
  MIC: 20 µM
[8]
  inhibition of FLC resistance mediated by over-expression in S. cerevisiae of CaCdr1p: inhibited FLC resistance
TM5 (CaCdr1p V674F)
  MIC: 20 µM
